Screening data as filed in PubChem BioAssay.
Hits are enriched below; roughly 3.1% of the tested compounds scored in any of these assays.
KCNK9 inh = inhibitors of human KCNK9 two-pore domain potassium channel; Q9NPC2; HEK293 KCNK9, FluxOR thallium flux fluorescence; stronger effect = lower value; B-score at 10 µM; 310,000 tested, 1.2% active;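 active = ratio B-score over 3 SD below the library mean, with starting fluorescence within 5 SD of its mean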;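 also: negative B-score means less thallium flux so channel inhibition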
KCNQ1 pot = potentiates or activates the human KCNQ1 potassium channel; P51787; CHO-K1 KCNQ1, thallium flux FluxOR fluorescence; stronger effect = higher value; B-score at 10 µM; 310,000 tested, 0.35% active;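 active = fluorescence ratio B-score, a plate-corrected score, at least three library SD, with initial intensity B-score within 5 SD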
Target sequence (P51787 whole entry, looked up): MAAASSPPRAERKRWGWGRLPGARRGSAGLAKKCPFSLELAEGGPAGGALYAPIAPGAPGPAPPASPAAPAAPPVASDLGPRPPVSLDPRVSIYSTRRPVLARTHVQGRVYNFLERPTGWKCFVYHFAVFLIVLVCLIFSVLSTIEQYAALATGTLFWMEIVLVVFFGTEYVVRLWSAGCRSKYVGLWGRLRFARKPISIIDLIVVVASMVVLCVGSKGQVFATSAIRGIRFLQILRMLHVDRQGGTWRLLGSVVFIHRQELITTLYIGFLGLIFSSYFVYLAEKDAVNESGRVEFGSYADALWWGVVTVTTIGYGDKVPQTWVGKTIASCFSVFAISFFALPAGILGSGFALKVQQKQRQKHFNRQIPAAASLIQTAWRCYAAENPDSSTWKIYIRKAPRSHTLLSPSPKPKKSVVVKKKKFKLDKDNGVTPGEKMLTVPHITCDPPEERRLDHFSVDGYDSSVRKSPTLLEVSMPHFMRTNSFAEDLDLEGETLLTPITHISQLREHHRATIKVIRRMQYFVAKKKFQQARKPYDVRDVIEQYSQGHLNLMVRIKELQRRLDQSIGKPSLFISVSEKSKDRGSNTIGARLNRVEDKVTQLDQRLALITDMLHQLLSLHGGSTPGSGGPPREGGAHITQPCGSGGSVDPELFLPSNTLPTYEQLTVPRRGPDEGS
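Assay system: stable KCNQ1 CHO-K1 line; medium: assay buffer, equal DMSO in all wells; timing: 90 min dye loading and 20 min compound exposure, both at room temperature; technique: kinetic FluxOR thallium fluorescence, 10-s 1-Hz baseline, 110-s post-stimulus read; read-out basis: B score of baseline-normalized fluorescence ratio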
KCNK3 inh = human KCNK3 channel inhibition, primary screen; B-score at 10 µM; 340,000 tested, 0.84% active; AID 602410; CHO-KCNK3 thallium flux, FluxOR fluorescence; stronger effect = lower value;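 active = B-score under library mean minus 4 SD, starting fluorescence ratio at most library mean plus 5 SD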;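 also: more negative B-score means stronger inhibition of thallium flux through KCNK3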
hERG protect = hERG (human) protection from proarrhythmic block. Q12809. CHO-hERG, FluxOR thallium flux, dofetilide IC70 present. activation (rescue from dofetilide block), less the hit threshold, % at 10 µM. 310,000 tested, 0.51% active;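 active = activation above the mean of controls blocked by dofetilide plus 5 SD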;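 also: thallium influx through hERG after potassium depolarization seen as dye fluorescence rise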
KCNQ1 inh = blocks the human KCNQ1 potassium channel. CHO-K1 KCNQ1, FluxOR thallium flux fluorescence; stronger effect = higher value. B-score at 10 µM. 310,000 tested, 1.3% active. AID 2642;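 active = compounds whose thallium flux B-score, printed positive for inhibition, exceeds three library SD while starting fluorescence stays within three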;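 also: channel opened by potassium depolarization with thallium stimulus after 20 min compound exposure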
KCNK9 inh conf = confirmation of human KCNK9 potassium channel inhibitors; shares compounds with KCNK9 inh; HEK293 KCNK9 cells, FluxOR thallium flux fluorescence; inhibition, % at 10 µM; 4,900 tested, 43% active; AID 492992;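 active = thallium signal inhibited by more than 5 SD of the compound-free buffer control wells, on both duplicate plates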;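 also: 0% = assay buffer control wells without compound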
Kir2-1 spec = mouse Kir2.1 off-target activity of KCNK9 modulators | shares compounds with KCNK9 inh | Kir2.1 cells, FluxOR thallium flux fluorescence | inhibition, % at 10 µM | 4,900 tested, 4% active | AID 492993;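 active = thallium signal drop more than 5 SD beyond the mean of the no-compound control wells, seen in both duplicate plates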;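 also: signal is fluorescence rise after thallium addition divided by baseline fluorescence; plate controls were assay buffer only for no effect and full block by chlorpromazine control for full effect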
HEK293 Tl ctr = second counter-screen for KCNK9 modulators: effect in non-induced cells; shares compounds with KCNK9 inh; non-induced KCNK9-HEK293, FluxOR thallium flux; inhibition, % at 10 µM; 4,900 tested, 40% active;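 active = thallium signal drop beyond 5 SD of the untreated control mean, on both duplicate plates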;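 also: plate controls were buffer only IC0 wells for no effect and SID17386958 at its maximal inhibitory level for full effect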
Numbers without * were called inactive.

How did CCOc1ccccc1NC(=O)c1nnn(CC(=O)Nc2cc(C)cc(C)c2)c1N do in these assays?
KCNK9 inh: inactive; KCNQ1 pot: inactive; KCNK3 inh: inactive; hERG protect: -4; KCNQ1 inh: inactive

What do the screens show for `CCOC(=O)Cc1cnc(NC(=O)CSc2nc(C)cc(C)n2)s1`?
KCNK9 inh: inactive; KCNQ1 pot: inactive; KCNK3 inh: inactive; hERG protect: -17; KCNQ1 inh: inactive; KCNK9 inh conf: inactive; Kir2-1 spec: inactive; HEK293 Tl ctr: inactive

What do the screens show for `Fc1ccc(Cn2c(SCc3ccc(F)c(F)c3)nnc2C(F)(F)F)cc1`?
KCNK9 inh: -9*; KCNQ1 pot: inactive; KCNK3 inh: inactive; hERG protect: -18; KCNQ1 inh: inactive; KCNK9 inh conf: 29%*; Kir2-1 spec: inactive; HEK293 Tl ctr: 38%*

How did Clc1cccc(NCc2nnc(SCc3ccc(Cl)cc3Cl)o2)c1 do in these assays?
KCNK9 inh: inactive; KCNQ1 pot: inactive; KCNK3 inh: inactive; hERG protect: -6; KCNQ1 inh: inactive; KCNK9 inh conf: inactive; Kir2-1 spec: inactive; HEK293 Tl ctr: 32%*

What do the screens show for `Cc1ccc(C)c(C(=O)COC(=O)c2cc(Cl)nc3ccccc23)c1`?
KCNK9 inh: -9.4*; KCNQ1 pot: inactive; KCNK3 inh: inactive; hERG protect: -10; KCNQ1 inh: inactive; KCNK9 inh conf: 67%*; Kir2-1 spec: inactive; HEK293 Tl ctr: 45%*

How did COc1ccc(/C=C(/CC(=O)NCc2ccc(Cl)cc2)c2nc3ccccc3s2)cc1 do in these assays?
KCNK9 inh: -19*; KCNQ1 pot: inactive; KCNK3 inh: inactive; hERG protect: -6; KCNQ1 inh: inactive; KCNK9 inh conf: 66%*; Kir2-1 spec: inactive; HEK293 Tl ctr: 46%*

How did CCOCCc1nnc(NC(=O)CCC2CCCCC2)s1 do in these assays?
KCNK9 inh: inactive; KCNQ1 pot: inactive; KCNK3 inh: inactive; hERG protect: -4; KCNQ1 inh: inactive

Results for Cc1cccc(CNC(=O)c2ccc3c(c2)N(C)CCS3)c1 ?
KCNK9 inh: inactive; KCNQ1 pot: inactive; KCNK3 inh: inactive; hERG protect: -11; KCNQ1 inh: inactive

What do the screens show for `O=C(CNc1cccc(S(=O)(=O)N2CCCC2)c1)Nc1cccc(F)c1`?
KCNK9 inh: inactive; KCNQ1 pot: inactive; KCNK3 inh: inactive; hERG protect: -12; KCNQ1 inh: inactive

What do the screens show for `O=C(N/N=C/c1ccccn1)c1cc(-c2ccc3ccccc3c2)n[nH]1`?
KCNK9 inh: -13*; KCNQ1 pot: inactive; KCNK3 inh: inactive; hERG protect: -9; KCNQ1 inh: inactive; KCNK9 inh conf: 45%*; Kir2-1 spec: inactive; HEK293 Tl ctr: 31%*

How did O=C(Cn1cc(C(=O)c2cccs2)c2ccccc21)NC1CCCCC1 do in these assays?
KCNK9 inh: -12*; KCNQ1 pot: inactive; KCNK3 inh: inactive; hERG protect: -9; KCNQ1 inh: inactive; KCNK9 inh conf: 54%*; Kir2-1 spec: inactive; HEK293 Tl ctr: 28%*

What do the screens show for `O=C(OCc1nnc(-c2ccccc2)o1)C12CC3CC(CC(Br)(C3)C1)C2`?
KCNK9 inh: inactive; KCNQ1 pot: inactive; KCNK3 inh: inactive; hERG protect: -14; KCNQ1 inh: inactive; KCNK9 inh conf: inactive; Kir2-1 spec: inactive; HEK293 Tl ctr: inactive

Results for Cc1cc(C)c(-n2nnnc2SC(C)C)c(C)c1 ?
KCNK9 inh: -11*; KCNQ1 pot: inactive; KCNK3 inh: inactive; hERG protect: -5; KCNQ1 inh: inactive; KCNK9 inh conf: 54%*; Kir2-1 spec: inactive; HEK293 Tl ctr: 42%*

What do the screens show for `Cc1ccc2nc(NC(=O)c3ccco3)sc2c1`?
KCNK9 inh: inactive; KCNQ1 pot: inactive; KCNK3 inh: inactive; hERG protect: -13; KCNQ1 inh: inactive

Results for O=[N+]([O-])c1ccc(CN2CCC(Cc3ccccc3)CC2)cc1 ?
KCNK9 inh: inactive; KCNQ1 pot: inactive; KCNK3 inh: inactive; hERG protect: -9; KCNQ1 inh: inactive

What do the screens show for `CC(C)Oc1cccc(C(=O)C2CCCN(C(=O)c3ccc4c(c3)OCO4)C2)c1` (stereo not drawn)?
KCNK9 inh: inactive; KCNQ1 pot: inactive; KCNK3 inh: inactive; hERG protect: -7; KCNQ1 inh: inactive; KCNK9 inh conf: inactive; Kir2-1 spec: inactive; HEK293 Tl ctr: inactive

How did N#Cc1ccccc1Sc1ccccc1C(=O)OCC(=O)NC12CC3CC(CC(C3)C1)C2 do in these assays?
KCNK9 inh: -8.5*; KCNQ1 pot: inactive; KCNK3 inh: inactive; hERG protect: -6; KCNQ1 inh: inactive; KCNK9 inh conf: 48%*; Kir2-1 spec: inactive; HEK293 Tl ctr: 30%*

What do the screens show for `COC(=O)C1=C(C(=O)OC)[C@@H]2Nc3ccccc3[C@@]23C[C@@H](C(=O)OC)N(C(=O)C2CCC2)C3=N1`?
KCNK9 inh: inactive; KCNQ1 pot: inactive; KCNK3 inh: inactive; hERG protect: -3; KCNQ1 inh: inactive

What do the screens show for `Cc1ccccc1CC1(CO)CCCN(C(=O)c2cccc(Cl)c2)C1` (stereo not drawn)?
KCNK9 inh: inactive; KCNQ1 pot: inactive; KCNK3 inh: inactive; hERG protect: -19; KCNQ1 inh: inactive; KCNK9 inh conf: inactive; Kir2-1 spec: inactive; HEK293 Tl ctr: 24%*

How did COc1cc(N=c2ssnc2Cl)c(OC)cc1Cl do in these assays?
KCNK9 inh: inactive; KCNQ1 pot: inactive; KCNK3 inh: inactive; hERG protect: -20; KCNQ1 inh: inactive; KCNK9 inh conf: inactive; Kir2-1 spec: inactive; HEK293 Tl ctr: inactive

How did CC(=Nc1ccccc1)C1=C(O)C(Cc2ccccc2)NC1=O (stereo not drawn) do in these assays?
KCNK3 inh: inactive

Results for CCc1cccc(N(C(=O)c2csnn2)C(C(=O)NC2CCCCC2)c2cccnc2)c1 (stereo not drawn) ?
KCNK9 inh: inactive; KCNQ1 pot: inactive; KCNK3 inh: inactive; hERG protect: -4; KCNQ1 inh: inactive

Results for CNC[C@H](Cc1ccccc1)NC[C@@H](Cc1cccc2ccccc12)NCCc1ccc(C)cc1 ?
KCNK9 inh: -9.5*; KCNQ1 pot: inactive; KCNK3 inh: inactive; hERG protect: -28; KCNQ1 inh: 11*; KCNK9 inh conf: 70%*; Kir2-1 spec: 76%*; HEK293 Tl ctr: 58%*
